Active and inactive are the calls of the source. No cut-off for these calls is given here.
Legend:
Dendritic cell [1] = assay: Myeloprotective activity assessed as inhibition of CCL22 secretion in mouse dendritic cells after 24 hrs by ELISA; type: functional, cell-based
How it was run: (§1)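 Murine bone-marrow-derived dendritic cells, not LPS-stimulated, incubated with compounds at 0.1 and 1 µg/ml for 24 h. MIP-1α, CCL22 and TNF-α in culture supernatants measured by ELISA. % change = (B−A)/A×100 against untreated DCs.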

Dendritic cell [2] = assay: Myeloprotective activity assessed as stimulation of MIP1 secretion in mouse dendritic cells after 24 hrs by ELISA relative to basal level; type: functional, cell-based; how it was run: as §1
Dendritic cell [3] = assay: Myeloprotective activity assessed as inhibition of TNFalpha secretion in mouse dendritic cells after 24 hrs by ELISA relative to basal level; type: functional, cell-based; how it was run: as §1
[4] = Antiinflammatory activity assessed as inhibition of TNFalpha secretion in LPS-induced C57BL/6 mouse dendritic cells at 1 ug/mL after 24 hrs by ELISA; type: functional; conditions: C57BL/6, Dendritic cell
How it was run: (§2)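 DCs grown from femoral bone marrow of 8–12-week-old C57BL/6 mice in RPMI-1640 with 10% FBS and rmGM-CSF (20 ng/ml), 37 °C, 5% CO₂. Immature DCs stimulated with LPS (100 ng/ml) and exposed to compounds (0.001–10 µg/ml range) for 24 h. Cytokine in supernatant quantified by ELISA. % change = (B−A)/A×100, where A is LPS-stimulated DCs without compound.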

Dendritic cell [5] = assay: Antiinflammatory activity assessed as inhibition of IP-10 secretion in LPS-induced C57BL/6 mouse dendritic cells after 24 hrs by ELISA; type: functional, cell-based; how it was run: as §2
DU-145 = assay: Cytotoxicity against human DU145 cells after 72 hrs by MTT assay; type: functional, cell-based; conditions: DU-145, 72 h
How it was run: (§3)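 5000–10,000 cells seeded per well and exposed for 72 h in a CO₂ incubator to five concentrations, the highest 10 µM (top soluble). MTT (125 µg) added for 3 h, then lysed with 10% SDS–0.01 N HCl for 1 h. Absorbance read at 540 nm. % cytotoxicity = (1 − (treated−blank)/control)×100.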

NIH3T3 (Mus musculus) = assay: Cytotoxicity against mouse NIH3T3 cells after 72 hrs by MTT assay; conditions: NIH3T3, 72 h
[6] = Cytotoxicity against human MIA PaCa cells after 72 hrs by MTT assay; type: functional, cell-based; how it was run: as §3
SW-620 = assay: Cytotoxicity against human SW620 cells after 72 hrs by MTT assay; type: functional, cell-based; conditions: SW-620, 72 h; how it was run: as §3
KB = assay: Cytotoxicity against human KB cells after 72 hrs by MTT assay; type: functional, cell-based; how it was run: as §3
A549 = assay: Cytotoxicity against human A549 cells after 72 hrs by MTT assay; type: functional, cell-based; conditions: A549, 72 h; how it was run: as §3
HBL-100 = assay: Cytotoxicity against human HBL100 cells after 72 hrs by MTT assay; type: functional, cell-based; conditions: HBL-100, 72 h; how it was run: as §3
PA-1 = assay: Cytotoxicity against human PA1 cells after 72 hrs by MTT assay; type: functional, cell-based; conditions: PA-1, 72 h; how it was run: as §3
K562 = assay: Cytotoxicity against human K562 cells after 72 hrs by MTT assay; type: functional, cell-based; conditions: K562, 72 h; how it was run: as §3
[7] = Antiinflammatory activity assessed as inhibition of IL1-beta secretion in LPS-induced C57BL/6 mouse dendritic cells after 24 hrs by ELISA; type: functional, Dendritic cell; how it was run: as §2

Compound: C#CCn1cc(C(=O)NCCCOC(=O)CNC(=O)OC(C)(C)C)c(=O)c2ccc(Cl)nc21
- Activity (Dendritic cell [1]): Active
- Activity (Dendritic cell [2]): Active
- Activity (Dendritic cell [3]): Active
- inhibition at 1 µg/mL [4]: > 50%
- Activity (Dendritic cell [5]): Active

Compound: C#CCn1cc(C(=O)NCCCOC(=O)[C@H](C)NC(=O)OC(C)(C)C)c(=O)c2ccc(Cl)nc21
- Activity (Dendritic cell [1]): Active
- Activity (Dendritic cell [2]): Active
- IC50 (DU-145): > 10 µM
- IC50 (NIH3T3 (Mus musculus)): 9.2 µM
- Activity (Dendritic cell [3]): Active
- IC50 [6]: > 10 µM
- IC50 (SW-620): > 10 µM
- IC50 (KB): > 10 µM
- IC50 (A549): > 10 µM
- IC50 (HBL-100): 5.4 µM
- IC50 (PA-1): > 10 µM
- IC50 (K562): > 10 µM

Compound: C#CCn1cc(C(=O)NCCCOC(=O)[C@@H](O)[C@@H](N)c2ccccc2)c(=O)c2ccc(Cl)nc21
- Inhibition [7]: >50%

Compound: C#CCn1cc(C(=O)NCCCOC(=O)CNC(=O)OC(C)(C)C)c(=O)c2cccnc21
- IC50 (DU-145): > 10 µM
- IC50 (NIH3T3 (Mus musculus)): > 10 µM
- IC50 [6]: > 10 µM
- IC50 (SW-620): > 10 µM
- IC50 (KB): 7 µM
- IC50 (A549): > 10 µM
- IC50 (HBL-100): > 10 µM
- IC50 (PA-1): 9 µM
- IC50 (K562): > 10 µM

Compound: C#CCn1cc(C(=O)NCCCOC(=O)[C@H]2CCCN2C(=O)OC(C)(C)C)c(=O)c2ccc(C)nc21
- IC50 (DU-145): > 10 µM
- IC50 (NIH3T3 (Mus musculus)): > 10 µM
- IC50 [6]: > 10 µM
- IC50 (SW-620): > 10 µM
- IC50 (KB): 3.7 µM
- IC50 (A549): > 10 µM
- IC50 (HBL-100): > 10 µM
- IC50 (PA-1): > 10 µM
- IC50 (K562): > 10 µM

Compound: C#CCn1cc(C(=O)NCCCOC(=O)[C@H]2OC(C)(C)N(C(=O)OC(C)(C)C)[C@@H]2c2ccccc2)c(=O)c2ccc(Cl)nc21
- IC50 (DU-145): > 10 µM
- IC50 (NIH3T3 (Mus musculus)): > 10 µM
- IC50 [6]: > 10 µM
- IC50 (SW-620): 3.96 µM
- inhibition at 1 µg/mL [4]: > 50%
- IC50 (KB): > 10 µM
- IC50 (A549): > 10 µM
- IC50 (HBL-100): 1.37 µM
- IC50 (PA-1): 6 µM
- Inhibition [7]: >50%
- IC50 (K562): > 10 µM

Compound: C#CCn1cc(C(=O)NCCCOC(=O)[C@H]2CCCN2C(=O)OC(C)(C)C)c(=O)c2ccc(Cl)nc21
- Activity (Dendritic cell [1]): Active
- Activity (Dendritic cell [2]): Active
- IC50 (DU-145): > 10 µM
- IC50 (NIH3T3 (Mus musculus)): 8.4 µM
- Activity (Dendritic cell [3]): Active
- IC50 [6]: 7.6 µM
- IC50 (SW-620): > 10 µM
- inhibition at 1 µg/mL [4]: > 50%
- IC50 (KB): > 10 µM
- IC50 (A549): > 10 µM
- IC50 (HBL-100): 3.7 µM
- IC50 (PA-1): > 10 µM
- IC50 (K562): > 10 µM
- Activity (Dendritic cell [5]): Active

Compound: C#CCn1cc(C(=O)NCCCOC(=O)[C@@H](O)[C@@H](NC(=O)OC(C)(C)C)c2ccccc2)c(=O)c2ccc(Cl)nc21
- IC50 (DU-145): > 10 µM
- IC50 (NIH3T3 (Mus musculus)): 7.84 µM
- IC50 [6]: > 10 µM
- IC50 (SW-620): 3 µM
- inhibition at 1 µg/mL [4]: > 50%
- IC50 (KB): > 10 µM
- IC50 (A549): > 10 µM
- IC50 (HBL-100): > 10 µM
- IC50 (PA-1): > 10 µM
- IC50 (K562): > 10 µM
- Activity (Dendritic cell [5]): Active

Compound: C#CCn1cc(C(=O)N[C@@H](C)CCOC(=O)[C@H](C)NC(=O)OC(C)(C)C)c(=O)c2ccc(Cl)nc21
- IC50 (DU-145): > 10 µM
- IC50 (NIH3T3 (Mus musculus)): > 10 µM
- IC50 [6]: > 10 µM
- IC50 (SW-620): > 10 µM
- IC50 (KB): 8.3 µM
- IC50 (A549): > 10 µM
- IC50 (HBL-100): > 10 µM
- IC50 (PA-1): 4.9 µM
- IC50 (K562): > 10 µM

Compound: C#CCn1cc(C(=O)NCCCOC(=O)[C@H]2OC(C)(C)N(C(=O)OC(C)(C)C)[C@@H]2c2ccccc2)c(=O)c2cccnc21
- Inhibition [7]: >50%

Compound: C#CCn1cc(C(=O)N[C@@H](C)CCOC(=O)[C@H]2CCCN2C(=O)OC(C)(C)C)c(=O)c2ccc(Cl)nc21
- IC50 (DU-145): > 10 µM
- IC50 (NIH3T3 (Mus musculus)): > 10 µM
- IC50 [6]: > 10 µM
- IC50 (SW-620): 3.3 µM
- IC50 (KB): 6.6 µM
- IC50 (A549): > 10 µM
- IC50 (HBL-100): 8.4 µM
- IC50 (PA-1): 5.2 µM
- IC50 (K562): > 10 µM

Reference: ChEMBL document CHEMBL1140577, “Anticancer and anti-inflammatory activities of 1,8-naphthyridine-3-carboxamide derivatives” (Bioorg Med Chem Lett, 2007)
